Compound activity as filed in PubChem.
PLCg1 inh: PLC-gamma1 (human) inhibition, primary screen; purified PLC-gamma1, fluorogenic substrate, fluorescence; inhibition, % at 12.2 µM; actives 0.84% (n = 370,000); AID 720700; in the data active = inhibition above about 9.5%
proKLK7 act: activators of human kallikrein-7 zymogen; P49862; purified proKLK7, EDANS-DABCYL substrate fluorescence; 100% is mature enzyme control, 0% vehicle; activation, % at 7 µM; actives 0.9% (n = 370,000); AID 652039;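 active = activation above the mean of all tested compounds plus 3 SD, computed per campaign excluding outliers beyond control limits, cut at about 13% in these data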
Tn7 DDE FP: DD(E)-Tn7 binding inhibition, primary FP screen | FP displacement of FITC-Tn7 peptide from fibrin DD(E); 0% = median of compound wells per plate | P02675 | inhibition, % at 8.3 µM | actives 0.13% (n = 370,000);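 active = inhibition above the mean of compounds falling within the control limits plus 3 SD of them, cut at about 14% in these data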;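 note: 0% = plate median of compound wells and 100% = 10 µM Aha-Tn7 peptide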
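Also added: labelled Tn7 tracer, 0.1 µM; Assay system: human fibrin DD(E) protein; Amount: 2 µM fibrin DD(E); Schedule: 10 min compound pre-incubation, 3 h probe incubation at room temperature; Repeats: one replicate per compound; Read-out basis: percent inhibition; Measured by: fluorescence polarization of the labelled Tn7 tracer.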
PLCb3 inh: inhibitors of human phospholipase C beta3. Q01970. Purified PLC-beta3, fluorogenic substrate, fluorescence. inhibition, % at 12.2 µM. actives 0.18% (n = 370,000). AID 720704; in the data active = inhibition above about 11%;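 note: 0% = median of compound wells on plate and 100% = full blocker control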
DDE Tn6 FP inh: disrupts Tn6 cyclic peptide binding to fibrin D-Dimer-E complex; P02675; Fibrin DD(E) TRITC-Tn6 fluorescence polarization displacement; inhibition, % at 8.3 µM; actives 0.21% (n = 370,000);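 active = inhibition above a per-campaign cutoff: mean of compounds within control limits plus 3 SD, cut at about 15% in these data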;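 note: 0% = median of all compound wells on the plate and 100% = blocking peptide control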
NRP1-CendR mod: modulators of CendR peptide binding to human neuropilin-1; O14786; FAM-RPARPAR peptide binding to NRP-1, fluorescence polarization; inhibition, % at 25 µM; actives 0.85% (n = 360,000);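 active = inhibition or corrected inhibition above about 18%, plus a signal ratio from 0.5 to 1.5, limit read from the data, passing the limit was not always enough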
Target sequence (O14786 whole entry, looked up): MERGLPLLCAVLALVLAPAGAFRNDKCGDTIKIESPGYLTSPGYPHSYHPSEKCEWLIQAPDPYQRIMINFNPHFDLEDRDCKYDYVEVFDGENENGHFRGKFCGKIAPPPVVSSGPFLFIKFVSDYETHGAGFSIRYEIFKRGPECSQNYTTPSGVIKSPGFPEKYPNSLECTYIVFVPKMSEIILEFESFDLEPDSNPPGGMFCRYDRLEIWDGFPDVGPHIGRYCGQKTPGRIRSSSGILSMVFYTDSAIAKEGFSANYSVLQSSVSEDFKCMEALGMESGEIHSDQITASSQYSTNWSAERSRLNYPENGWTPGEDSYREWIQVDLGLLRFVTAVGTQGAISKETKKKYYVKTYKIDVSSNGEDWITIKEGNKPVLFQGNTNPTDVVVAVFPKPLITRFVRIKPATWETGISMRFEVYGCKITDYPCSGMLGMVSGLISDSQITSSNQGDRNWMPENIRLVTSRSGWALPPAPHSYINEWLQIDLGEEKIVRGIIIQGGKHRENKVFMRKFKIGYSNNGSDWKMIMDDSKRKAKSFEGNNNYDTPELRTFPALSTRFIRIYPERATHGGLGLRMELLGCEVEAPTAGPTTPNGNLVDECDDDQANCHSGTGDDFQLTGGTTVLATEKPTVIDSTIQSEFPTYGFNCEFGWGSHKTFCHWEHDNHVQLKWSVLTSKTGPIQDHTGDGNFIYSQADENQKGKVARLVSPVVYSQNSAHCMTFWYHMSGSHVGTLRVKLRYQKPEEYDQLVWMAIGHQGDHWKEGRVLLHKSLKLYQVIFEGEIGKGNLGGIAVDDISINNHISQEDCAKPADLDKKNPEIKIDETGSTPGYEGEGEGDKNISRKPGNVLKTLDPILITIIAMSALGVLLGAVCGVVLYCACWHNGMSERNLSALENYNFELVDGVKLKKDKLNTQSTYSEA
proKLK7 act conf: confirmation of human kallikrein-7 zymogen activators; shares compounds with proKLK7 act; purified proKLK7, EDANS-DABCYL substrate fluorescence; scaled: vehicle 0, mature enzyme 100; activation, % at 7 µM; actives 68% (n = 3,200); AID 686949;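 active = activation, as change over the incubation, above the mean of all tested compounds plus 3 SD, cut at about 13% in these data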
EDANS-DABCYL int: fluorescence interference counter-screen for KLK7 activators. EDANS-DABCYL substrate fluorescence interference, no enzyme, 4 h; solvent 0%, active enzyme control 100%. activation, % at 7 µM. shares compounds with proKLK7 act. actives 80% (n = 3,200);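 active = activation above the all-compound mean plus 3 SD, ignoring values outside control-based bounds, cut at about 4.8% in these data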;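 note: value is the 4 h activation minus the activation read at time zero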
* = called active by the depositor; i = inactive; x = no result shown. In the library only some 3% were active in any assay of this set; here they are far more common.

SMILES | PLCg1 inh | proKLK7 act | Tn7 DDE FP | PLCb3 inh | DDE Tn6 FP inh | NRP1-CendR mod | proKLK7 act conf | EDANS-DABCYL int
CC(C)CCNC(=O)CSc1nc2c(c(=O)[nH]1)CCC2 | 1.6 | x | -1.4 | 2.4 | -0.5 | x | x | x
Cc1nc2sc(C(=O)c3ccccc3)c(N)c2c(C)c1C | -12.8 | 50.4* | 3.4 | -19.4 | -4.5 | 7.1 | -17.7 | -0.2
CCCOC(=O)C1=C(C)N(C)C(=O)NC1c1cc2c(cc1Br)OCO2 (configuration not stated) | 2.7 | 0.7 | -3.0 | -4.0 | 1.1 | 4.7 | x | x
CCCCCNC(=O)c1ccc2c(=O)n(CCCOCC)c(=S)[nH]c2c1 | 2.9 | -1.2 | -3.8 | -4.6 | -0.6 | -3.3 | x | x
COC(=O)CS(=O)(=O)c1cccc2cccnc12 | -4.6 | 15.9* | -9.6 | -2.3 | 4.1 | 7.7 | 12.8* | 13.2*
COc1ccc(/C=C2\CC3(OC(=O)c4ccc(F)cc4)CCCN2C3)cc1 (configuration not stated) | -0.2 | 0.6 | 2.7 | -1.3 | -8.2 | x | x | x
CN1C2=N[C@H](c3cccc(C(F)(F)F)c3)CC(=O)N2/C(=C\c2ccccc2)[C@H]1c1ccccc1 | -2.5 | x | 5.3 | -2.4 | -2.0 | x | x | x
CC(=O)Oc1ccc2c(=O)c(N3C(=O)c4ccccc4C3=O)c(C)oc2c1 | -99.7 | 150.7* | 6.4 | -112.7 | 2.9 | 5.4 | 166.4* | 164.2*
O=C1Nc2ccc(S(=O)(=O)N3CCCCCC3)c3cccc1c23 | -308.5 | 1.6 | -1.7 | -404.2 | -3.7 | -5.3 | x | x
Cc1cc(NCCO)c2cc(O)ccc2n1 | i | 80.6* | -1.4 | i | 1.7 | 2.6 | 63.7* | 68.6*
C#CCNC[C@@H]1CSCCS(=O)(=O)N1 | -1.5 | -0.6 | 0.8 | 1.4 | -9.0 | x | x | x
N#Cc1c(N(CCO)CCO)nc(N)c2c(N)nc3c(c12)CC(=O)N3CC1CCCO1 (configuration not stated) | -280.4 | 30.1* | -3.4 | -377.4 | 3.7 | 9.6 | 42.6* | 48.8*
COc1ccc(C2=C(CC(=O)O)C(=O)CC2)cc1 | -19.1 | -0.4 | 1.1 | -23.0 | 14.2 | -4.1 | x | x
COc1ccc(CCNC(=O)c2ccc(Cl)c(S(=O)(=O)N3CCCCCC3)c2)cc1 | -2.8 | -0.2 | 0.5 | -1.9 | -2.1 | -2.0 | x | x
COc1ccc(C2CC(=O)C(c3cccc(C)c3)=CN2Cc2ccccc2)cc1 (configuration not stated) | -62.6 | -1.6 | 5.5 | -92.6 | -2.3 | x | x | x
Cc1oc2c(C)c(O)ccc2c(=O)c1N1C(=O)c2ccccc2C1=O | -50.9 | 68.8* | -3.6 | -61.1 | -0.1 | 2.2 | 99.3* | 103.4*
CCN1CCN(Cc2c(O)c(Cl)cc3c(C)cc(=O)oc23)CC1 | i | 70.7* | 5.5 | i | 11.8 | -9.8 | 81.3* | 79.6*
COc1ccc(CCNC(=O)c2cnn(-c3ccccc3)c2N)cc1OC | -23.4 | 0.4 | -3.9 | -1.2 | -0.1 | x | x | x
NC(=O)c1sc2nc(N3CCOCC3)c3c(c2c1N)CCCC3 | i | 20.9* | -2.8 | i | -11.2 | -5.3 | -0.7 | 0.2
COc1cccc(Oc2coc3c(CN4CCOCC4)c(O)ccc3c2=O)c1 | i | 180.9* | 2.4 | i | -2.2 | 17.1 | 63.9* | 61.3*
CCOC(=O)c1cc2c(=O)n3ccccc3nc2n(Cc2ccco2)c1=NC(=O)c1ccc(OC)cc1 | i | 12.7* | 0.6 | i | -0.6 | -12.1 | 105.2* | 104.0*
Nc1ccc2cc3ccccc3cc2c1 | -155.2 | -12.3 | 4.2 | -196.9 | 2.1 | -68.9 | x | x
c1ccc2c(c1)NC1(CCCCCC1)n1c-2nc2ccccc21 | i | 51.7* | 7.4 | i | -4.4 | -1.6 | 2.5 | 3.4
CC(C)C(=O)N1CC[C@H]2[C@H](CCCN2Cc2ccccc2)C1 | -0.4 | -0.1 | 13.3 | -2.8 | -3.3 | x | x | x
CCOc1ccc(NC(=O)C(C)Sc2nnc(C)n2C)cc1 (configuration not stated) | 0.4 | 0.2 | 0.9 | -0.2 | 1.4 | -4.9 | x | x
SMILES | PLCg1 inh | proKLK7 act | Tn7 DDE FP | PLCb3 inh | DDE Tn6 FP inh | NRP1-CendR mod | proKLK7 act conf | EDANS-DABCYL int
Cc1cc(C)[n+](-c2ccc(F)cc2)c2[nH]c(=O)[nH]c(=O)c12 | i | 38.2* | -0.6 | i | 2.7 | 1.6 | 63.0* | 67.7*
O=C(O)c1ccc(N2N=C(c3ccccc3)CC2c2ccccc2)cc1 (configuration not stated) | i | 63.8* | 2.9 | i | -1.4 | 1.2 | 63.8* | 75.2*
O=C(Nc1ccc(C(O)(C(F)(F)F)C(F)(F)F)cc1)c1ccc(F)cc1F | -0.2 | x | 3.8 | 4.0 | 4.1 | x | x | x
CNC(=O)COc1ccccc1C(=O)Nc1ccc2c(c1)oc1ccccc12 | -37.7 | 54.7* | -5.7 | -48.8 | -5.7 | 3.3 | -74.5 | -111.4
Cc1cc(=O)oc2c(CN3CCCC3)c(O)c(Cl)cc12 | i | 46.1* | 1.8 | i | 6.8 | 16.3 | 62.4* | 72.1*
Cc1cc(=O)oc2c(CN3CCC(C)CC3)c(O)c(Cl)cc12 | i | 69.9* | 3.2 | i | 7.2 | 15.0 | 64.9* | 66.1*
CC(=O)Nc1nc2ncccn2c1-c1ccc(F)c(F)c1 | i | 20.8* | 3.8 | i | 3.7 | x | 27.0* | 25.7*
CC(CCN1CCC(C(O)(c2ccccc2)c2ccccc2)CC1)Oc1cc(F)cc(F)c1 (configuration not stated) | 1.1 | 0.2 | -3.0 | 1.8 | -5.5 | x | x | x
COc1ccc2c(c1)c1ncn(CCCN3CCOCC3)c(=O)c1n2C | -258.0 | 14.6* | 5.8 | -392.4 | 7.2 | 0.7 | 10.9 | 20.2*
CCOC(=O)NC(=O)CSc1nc(C)cc(C)c1C#N | -192.3 | 98.9* | 0.0 | -195.4 | 2.3 | -6.0 | 90.9* | 98.6*
COc1ccc2[nH]c(C)c(C(=O)CN3CCc4cc(OC)c(OC)cc4C3)c2c1 | -99.6 | 17.1* | -5.0 | -118.1 | 2.4 | -4.3 | 9.0 | 8.4*
CN(C(=O)C1CCOC1)c1nnc(-c2cnccn2)s1 (configuration not stated) | -3.3 | 28.6* | -1.1 | -10.8 | -2.7 | 2.8 | 26.0* | 25.9*
